In ChEMBL document CHEMBL1152851, “Synthesis, cytotoxicity and effects of some 1,2,4-triazole and 1,3,4-thiadiazole derivatives on immunocompetent cells” (Eur J Med Chem, 2009):

Tests used:
PBL [1] = assay: Stimulation of immune response in pretreated […] isolated from Graffi myeloid tumor bearing hamster assessed as number of plaque forming cells after 24 hrs […]; assay type: cell-based; conditions: cricetinae
[2] = Stimulation of immune response in pretreated spleen cells isolated from Graffi myeloid tumor bearing hamster assessed as rosette formation; assay type: cell-based; conditions: cricetinae
[3] = Cytotoxicity against solid form of Graffi myeloid tumor bearing hamster thymocytes after 24 hrs by trypan blue assay; assay type: cell-based; conditions: cricetinae, thymocyte
In short: (§1)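 Thymocytes and peripheral blood lymphocytes came from sexually mature hamsters bearing solid Graffi myeloid tumor. Compounds were made up at 0.5 mg/ml in DMSO, and this stock was diluted 1:10, 1:100, 1:1000 and 1:100,000. Equal volumes of cells and dilution were mixed and held 24 h at 37 °C in humidified 5% CO2. Survival was scored by 0.2% trypan blue exclusion under the microscope, and IC50 was derived.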

[4] = Stimulation of immune response in pretreated thymocytes isolated from Graffi myeloid tumor bearing hamster assessed as migration area after 16 hrs by indirect agarose technique; assay type: cell-based; conditions: cricetinae, thymocyte
In short: (§2)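 Cells came from treated tumor-bearing hamsters: spleen cells, thymocytes or blood lymphocytes. They were loaded into 3-mm wells cut in an agarose monolayer in 50 mm Petri dishes and kept 16 h at 37 °C, 5% CO2. The migration area was then measured. The migration index (LIF) is the ratio of experimental to control migration area. Values are means of three experiments.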

[5] = Cytotoxicity against pretreated spleen cells isolated from Graffi myeloid tumor bearing hamster assessed as full lysis; assay type: cell-based; conditions: cricetinae
[6] = Stimulation of immune response in pretreated thymocytes isolated from Graffi myeloid tumor bearing hamster assessed as number of plaque forming cells after 24 hrs […]; assay type: cell-based; conditions: cricetinae, thymocyte
[7] = Stimulation of immune response in pretreated thymocytes isolated from Graffi myeloid tumor bearing hamster assessed as ratio of migration area of experimental cells to control cells after 16 hrs by indirect agarose technique; assay type: cell-based; conditions: cricetinae, thymocyte; in short: as §2
[8] = Stimulation of immune response in pretreated thymocytes isolated from Graffi myeloid tumor bearing hamster assessed as rosette formation; assay type: cell-based; conditions: cricetinae, thymocyte
PBL [9] = assay: Cytotoxicity against PBL isolated from solid form of Graffi myeloid tumor bearing hamster pretreated at 0.5 mg/ml, ip for 5 days measured after 24 hrs by trypan blue assay; conditions: Cricetinae
In short: (§3)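 Tumor-bearing hamsters first received compound at 0.5 mg/ml i.p. Thymocytes or blood lymphocytes were isolated five days later. These were exposed in vitro to serial dilutions of a DMSO stock (5 mg/ml) for 24 h at 37 °C, 5% CO2, then scored with 0.2% trypan blue. Each IC50 is the mean of three parallel samples in three independent experiments.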

PBL [10] = assay: Stimulation of immune response in pretreated PBL isolated from Graffi myeloid tumor bearing hamster assessed as rosette formation; assay type: cell-based; conditions: cricetinae
[11] = Cytotoxicity against thymocytes isolated from solid form of Graffi myeloid tumor bearing hamster pretreated at 0.5 mg/ml, ip for 5 days measured after 24 hrs by trypan blue assay; conditions: cricetinae, thymocyte; in short: as §3
[12] = Stimulation of immune response in pretreated spleen cells isolated from Graffi myeloid tumor bearing hamster assessed as number of plaque forming cells after 24 hrs by modified agar-plate method; assay type: cell-based; conditions: cricetinae
In short: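 Plaque-forming (haemolysin-producing B) cells were counted by the Cunningham–Szenberg method. Cells from treated tumor-bearing hamsters were mixed with complement and sheep red blood cells and loaded into chambers. Haemolytic zones were counted per 10⁶ lymphocytes. Values are means of three experiments, compared against cells from control animals.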

[13] = Stimulation of immune response in pretreated spleen cells isolated from Graffi myeloid tumor bearing hamster assessed as migration area after 16 hrs by indirect agarose technique; assay type: cell-based; conditions: cricetinae; in short: as §2
PBL [14] = assay: Cytotoxicity against solid form of Graffi myeloid tumor bearing hamster PBL after 24 hrs by trypan blue assay; assay type: cell-based; conditions: Cricetinae; in short: as §1
PBL [15] = assay: Stimulation of immune response in pretreated PBL isolated from Graffi myeloid tumor bearing hamster assessed as migration area after 16 hrs by indirect agarose technique; assay type: cell-based; conditions: cricetinae; in short: as §2
PBL [16] = assay: Stimulation of immune response in pretreated PBL isolated from Graffi myeloid tumor bearing hamster assessed as ratio of migration area of experimental cells to control cells after 16 hrs by indirect agarose technique; assay type: cell-based; conditions: cricetinae; in short: as §2
[17] = Stimulation of immune response in pretreated spleen cells isolated from Graffi myeloid tumor bearing hamster assessed as ratio of migration area of experimental cells to control cells after 16 hrs by indirect agarose technique; assay type: cell-based; conditions: cricetinae; in short: as §2

| Structure (SMILES) | Activity (PBL [1]) | Activity [2] | IC50 [3] | Activity [4] | Activity [5] | Activity [6] | Ratio [7] | Activity [8] | IC50 (PBL [9]) | Activity (PBL [10]) | IC50 [11] | Activity [12] | Activity [13] | IC50 (PBL [14]) | Activity (PBL [15]) | Ratio (PBL [16]) | Ratio [17] |
| --- | --- | --- | --- | --- | --- | --- | --- | --- | --- | --- | --- | --- | --- | --- | --- | --- | --- |
| CCNC(=S)NNC(=O)c1cc2c(s1)CCCC2 | 768 | Not Active | 110 nM | 146 mm2 | Toxic | 2040 | 0.08 | Not Active | 14 nM | Not Active |  |  |  |  |  |  |  |
| Nn1c(-c2ccc(-c3ccccc3)s2)n[nH]c1=S | 19920 | Not Active | 240 nM | 1836 mm2 |  | 19200 | 0.954 | Not Active | 12 nM | Not Active | 0.001 nM | 4700 | 2332 mm2 |  |  |  |  |
| CCNC(=S)NNC(=O)c1ccc(-c2ccccc2)s1 | 5200 | Not Active | 2100 nM | 202 mm2 |  | 7800 | 0.104 | Not Active | 320 nM | Not Active | 3500 nM | 2010 | 822 mm2 | 1640 nM |  |  |  |
| CCNc1nnc(-c2cc3c(s2)CCCC3)s1 | 14288 | Not Active | 260 nM | 1118 mm2 |  | 15300 | 0.581 | Not Active | 410 nM | Not Active | 0.0052 nM | 3928 | 1788 mm2 | 320 nM |  |  |  |
| Nn1c(-c2cc3c(s2)CCCC3)n[nH]c1=S | 5869 | Not Active | 2200 nM | 1024 mm2 |  | 7250 | 0.532 | Not Active | 140 nM | Not Active | 12 nM | 3920 | 1286 mm2 | 2670 nM | 1800 mm2 | 1.654 |  |
| CCn1c(-c2cc3c(s2)CCCC3)n[nH]c1=S | 4992 | Not Active | 120 nM | 997 mm2 |  | 5287 | 0.518 | Not Active | 290 nM | Not Active | 460 nM | 3700 | 1823 mm2 | 1810 nM |  | 0.001 | 0 |
